Activity calls are given as the source filed them. No cut-off for these calls is given here.
What was measured:
B2 bradykinin receptor [1] = molecular target: T1, B2 bradykinin receptor (Homo sapiens, UniProt P30411); experiment: Displacement of [3H]-Bradykinin from human bradykinin B2 receptor expressed in CHO cells membrane after 60 mins by scintillation counting; type: cell membranes
T1 sequence (P30411 whole entry): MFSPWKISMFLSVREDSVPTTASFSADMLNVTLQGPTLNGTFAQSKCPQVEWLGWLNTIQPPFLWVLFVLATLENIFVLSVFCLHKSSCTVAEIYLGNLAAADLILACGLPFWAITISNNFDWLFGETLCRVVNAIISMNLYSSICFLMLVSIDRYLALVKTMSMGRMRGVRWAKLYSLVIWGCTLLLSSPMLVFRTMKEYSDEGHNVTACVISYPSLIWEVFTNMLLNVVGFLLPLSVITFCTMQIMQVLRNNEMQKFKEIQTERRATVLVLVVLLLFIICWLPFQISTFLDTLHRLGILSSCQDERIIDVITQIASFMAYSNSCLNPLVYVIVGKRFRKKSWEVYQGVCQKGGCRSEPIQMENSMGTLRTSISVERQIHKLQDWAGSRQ

B1 bradykinin receptor = molecular target: T2, B1 bradykinin receptor (Homo sapiens, UniProt P46663); experiment: Displacement of [3H][desArg9]Lys-Bradykinin from human bradykinin B1 receptor expressed in CHO cells; type: cell-based
T2 sequence (P46663 whole entry): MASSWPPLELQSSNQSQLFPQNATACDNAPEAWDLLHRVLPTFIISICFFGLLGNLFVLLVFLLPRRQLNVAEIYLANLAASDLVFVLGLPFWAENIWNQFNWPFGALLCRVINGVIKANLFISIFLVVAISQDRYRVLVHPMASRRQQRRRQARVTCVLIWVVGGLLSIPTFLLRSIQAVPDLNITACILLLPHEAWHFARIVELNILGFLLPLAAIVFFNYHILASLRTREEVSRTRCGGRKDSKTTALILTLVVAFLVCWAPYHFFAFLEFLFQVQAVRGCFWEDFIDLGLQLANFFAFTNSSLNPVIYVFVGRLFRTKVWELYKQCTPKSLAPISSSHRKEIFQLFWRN

B2 bradykinin receptor [2] = molecular target: T1, B2 bradykinin receptor; experiment: Antagonist activity at human bradykinin B2 receptor expressed in dhfr-deficient CHO cells assessed as inhibition of bradykinin-induced inositol monophosphate accumulation preincubated for 15 mins prior bradykinin induction measured after 40 mins by liquid scintillation spectrometry; type: functional, cell-based; details: read-out: pA2 (converted)
How it was run: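 CHOdhfr-/hB2R cells (1.8×10^5/well) plated overnight at 37 °C, labelled 24 h with myo-[3H]inositol (1 uCi/well). Antagonist pre-incubation 15 min, then BK 1×10^-11 to 1×10^-5 M for 40 min at 37 °C in Hepes pH 7.4 buffer with 25 mM LiCl. IP1 radioactivity by liquid scintillation. Agonist curves fitted for EC50; pA2 = log(CR−1) − log[antagonist].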

[3] = molecular target: T3, B2 bradykinin receptor (Homo sapiens) (UniProt P30411); experiment: (§1) Reversible antagonist activity at human bradykinin B2 receptor expressed in dhfr-deficient CHO cells assessed as inhibition of bradykinin-induced inositol monophosphate accumulation at 3 uM preincubated for 15 mins prior bradykinin induction measured after 15 mins washout by liquid scintillation spectrometry; type: functional, cell-based
T3 sequence (whole entry): T1 sequence (P30411 whole entry)
How it was run: (§2)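 Washout in the IP accumulation assay in CHO/hB2R cells: antagonist (3 µM or 100 nM) pre-incubated 15 min, with medium then fully replaced every 15 min in washed cells. BK (2 nM) added and the reaction stopped after one hour; IP formed quantified. Expressed as % inhibition of time-matched BK responses in vehicle-pre-incubated cells.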

[4] = molecular target: T3, B2 bradykinin receptor (Homo sapiens); experiment: as §1, with “after 30” for “after 15”; type: functional, cell-based; how it was run: as §2
[5] = molecular target: T3, B2 bradykinin receptor (Homo sapiens); experiment: as §1, with “after 45” for “after 15”; type: functional, cell-based; how it was run: as §2
Cavia porcellus = experiment: Inhibition of bradykinin-induced bronchoconstriction in anesthetized Dunkin-Hartley guinea pig at […], it 5 mins prior bradykinin-induction for every 30 mins up to 210 mins; type: functional, organism-based
How it was run: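 Anaesthetized male Dunkin Hartley guinea pigs, 350–400 g. Compound given intratracheally, then repeated iv BK challenges (10 nmol/kg) with bronchoconstriction recorded.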

[6] = molecular target: T3, B2 bradykinin receptor (Homo sapiens); experiment: as §1, with “at 100 nM” for “at 3 uM”, “after 30” for “after 15”; type: functional, cell-based; how it was run: as §2
[7] = molecular target: T3, B2 bradykinin receptor (Homo sapiens); experiment: as §1, with “100 nM” for “3 uM”; type: functional, cell-based; how it was run: as §2
[8] = molecular target: T3, B2 bradykinin receptor (Homo sapiens); experiment: as §1, with “at 100 nM” for “at 3 uM”, “after 45” for “after 15”; type: functional, cell-based; how it was run: as §2

Row | SMILES | Ki (B2 bradykinin receptor [1]) [nM] | Ki (B1 bradykinin receptor) [nM] | Kb (B2 bradykinin receptor [2]) [nM] | further results
1 | Cc1cc(C)c2cccc(OCc3c(Cl)ccc(S(=O)(=O)NC4(C(=O)N5CC[N+](C)(CCCCC[N+](C)(C)C)CC5)CCOCC4)c3Cl)c2n1 | 0.0501 | > 10000 | 2.51 | –
2 | Cc1cc(C)c2cccc(OCc3c(Cl)ccc(S(=O)(=O)NC4(C(=O)N5CCN(C(=O)CCCCN(C)C)CC5)CCOCC4)c3Cl)c2n1 | 0.1 | > 10000 | 0.437 | –
3 | Cc1cc(C)c2cccc(OCc3c(Cl)ccc(S(=O)(=O)NC4(C(=O)N5CCN(C(=O)CCC[N+](C)(C)C)CC5)CCOCC4)c3Cl)c2n1 | 0.126 | > 10000 | 0.794 | –
4 | Cc1cc(C)c2cccc(OCc3c(Cl)ccc(S(=O)(=O)NC4(C(=O)N5CCN(CC[N+](C)(C)C)CC5)CCOCC4)c3Cl)c2n1 | 0.794 | > 10000 | – | –
5 | Cc1cc(C)c2cccc(OCc3c(Cl)ccc(S(=O)(=O)NC4(C(=O)N5CC[N+](C)(CCCC[N+](C)(C)C)CC5)CCOCC4)c3Cl)c2n1 | 0.0794 | > 10000 | 2 | –
6 | Cc1cc(C)c2cccc(OCc3c(Cl)ccc(S(=O)(=O)NC4(C(=O)N5CCN(C(=O)[C@@H](N)CCC[N+](C)(C)C)CC5)CCOCC4)c3Cl)c2n1 [FASITIBANT] | – | > 10000 | – | inhibition (Cavia porcellus): Active
7 | Cc1cc(C)c2cccc(OCc3c(Cl)ccc(S(=O)(=O)NC4(C(=O)N5CCC(CNCC[N+](C)(C)C)CC5)CCOCC4)c3Cl)c2n1 | 0.2 | > 10000 | 2.51 | –
8 | Cc1cc(C)c2cccc(OCc3c(Cl)ccc(S(=O)(=O)NC4(C(=O)N5CC[N+]6(CCCCC6)CC5)CCOCC4)c3Cl)c2n1 | 0.398 | > 10000 | 2.63 | inhibition [6]: 9%; inhibition [7]: 72%; inhibition [8]: -0%
9 | Cc1cc(C)c2cccc(OCc3c(Cl)ccc(S(=O)(=O)NC4(C(=O)N5CCN(C(=O)[C@@H](N)CCCCN(C)C)CC5)CCOCC4)c3Cl)c2n1 | 0.0631 | > 10000 | – | –
10 | Cc1cc(C)c2cccc(OCc3c(Cl)ccc(S(=O)(=O)NC4(C(=O)N5CCN(C(=O)[C@@H](N)CCCCNC(=N)N)CC5)CCOCC4)c3Cl)c2n1 | 0.0631 | > 10000 | – | –
11 | Cc1cc(C)c2cccc(OCc3c(Cl)ccc(S(=O)(=O)NC4(C(=O)N5CC[N+](C)(CC[N+](C)(C)C)CC5)CCOCC4)c3Cl)c2n1 | 0.251 | > 10000 | 3.16 | –
12 | Cc1cc(C)c2cccc(OCc3c(Cl)ccc(S(=O)(=O)NC4(C(=O)N5CCN(C(=O)[C@@H](N)CCCN(C)C)CC5)CCOCC4)c3Cl)c2n1 | 0.0501 | > 10000 | 0.123 | –
13 | Cc1cc(C)c2cccc(OCc3c(Cl)ccc(S(=O)(=O)NC4(C(=O)N5CCN(C(=O)CCCCCC[N+](C)(C)C)CC5)CCOCC4)c3Cl)c2n1 | 0.2 | > 10000 | 1.26 | –
14 | Cc1cc(C)c2cccc(OCc3c(Cl)ccc(S(=O)(=O)NC4(C(=O)N5CCC(CCC[N+](C)(C)C)CC5)CCOCC4)c3Cl)c2n1 | 0.501 | > 10000 | 1.58 | –

Second part, led by results:

Row | Ki (B2 bradykinin receptor [1]) [nM] | Ki (B1 bradykinin receptor) [nM] | Kb (B2 bradykinin receptor [2]) [nM] | SMILES | further results
15 | 0.126 | > 10000 | 0.794 | Cc1cc(C)c2cccc(OCc3c(Cl)ccc(S(=O)(=O)NC4(C(=O)N5CCN(C(=O)CCCCC[N+](C)(C)C)CC5)CCOCC4)c3Cl)c2n1 | –
16 | 1 | > 10000 | 1.58 | Cc1cc(C)c2cccc(OCc3c(Cl)ccc(S(=O)(=O)NC4(C(=O)N5CC[N+]6(CCN(C)CC6)CC5)CCOCC4)c3Cl)c2n1 | –
17 | 0.0501 | > 10000 | 2.51 | Cc1cc(C)c2cccc(OCc3c(Cl)ccc(S(=O)(=O)NC4(C(=O)N5CCC(CNCCCC[N+](C)(C)C)CC5)CCOCC4)c3Cl)c2n1 | –
18 | 0.631 | > 10000 | 3.98 | Cc1cc(C)c2cccc(OCc3c(Cl)ccc(S(=O)(=O)NC4(C(=O)N5CCC(CCCC[N+](C)(C)C)CC5)CCOCC4)c3Cl)c2n1 | inhibition [3]: 23%; inhibition [4]: 6%; inhibition [5]: -0%
19 | 0.316 | > 10000 | – | Cc1cc(C)c2cccc(OCc3c(Cl)ccc(S(=O)(=O)NC4(C(=O)N5CCN(CCC[N+](C)(C)C)CC5)CCOCC4)c3Cl)c2n1 | –
20 | 0.398 | > 10000 | 5.01 | Cc1cc(C)c2cccc(OCc3c(Cl)ccc(S(=O)(=O)NC4(C(=O)N5CCC(C[N+](C)(C)C)CC5)CCOCC4)c3Cl)c2n1 | –
21 | 0.0398 | > 10000 | 3.16 | Cc1cc(C)c2cccc(OCc3c(Cl)ccc(S(=O)(=O)NC4(C(=O)N5CC[N+](C)(CCCCCC[N+](C)(C)C)CC5)CCOCC4)c3Cl)c2n1 | –
22 | 0.1 | > 10000 | 0.398 | Cc1cc(C)c2cccc(OCc3c(Cl)ccc(S(=O)(=O)NC4(C(=O)N5CCN(C(=O)[C@@H](N)CCCCN)CC5)CCOCC4)c3Cl)c2n1 | –
23 | 0.126 | > 10000 | – | Cc1cc(C)c2cccc(OCc3c(Cl)ccc(S(=O)(=O)NC4(C(=O)N5CCN(C(=O)[C@@H](N)CCCNC(=N)N)CC5)CCOCC4)c3Cl)c2n1 | –
24 | 0.251 | > 10000 | 0.398 | Cc1cc(C)c2cccc(OCc3c(Cl)ccc(S(=O)(=O)NC4(C(=O)N5CCN(C(=O)[C@@H](N)CCCC[N+](C)(C)C)CC5)CCOCC4)c3Cl)c2n1 | –
25 | 0.251 | > 10000 | 5.01 | Cc1cc(C)c2cccc(OCc3c(Cl)ccc(S(=O)(=O)NC4(C(=O)N5CC[N+]6(CC5)CC[N+](C)(C)CC6)CCOCC4)c3Cl)c2n1 | –
26 | 0.0794 | > 10000 | 0.479 | Cc1cc(C)c2cccc(OCc3c(Cl)ccc(S(=O)(=O)NC4(C(=O)N5CCN(C(=O)CCCCN)CC5)CCOCC4)c3Cl)c2n1 | –
27 | 0.794 | > 10000 | 3.98 | Cc1cc(C)c2cccc(OCc3c(Cl)ccc(S(=O)(=O)NC4(C(=O)N5CCC(CC[N+](C)(C)C)CC5)CCOCC4)c3Cl)c2n1 | –
28 | 0.0501 | > 10000 | 0.724 | Cc1cc(C)c2cccc(OCc3c(Cl)ccc(S(=O)(=O)NC4(C(=O)N5CCN(C(=O)[C@@H](N)CCCN)CC5)CCOCC4)c3Cl)c2n1 | –
29 | 0.158 | > 10000 | 2.51 | Cc1cc(C)c2cccc(OCc3c(Cl)ccc(S(=O)(=O)NC4(C(=O)N5CCC(CNCCC[N+](C)(C)C)CC5)CCOCC4)c3Cl)c2n1 | –
30 | 0.1 | > 10000 | 1 | Cc1cc(C)c2cccc(OCc3c(Cl)ccc(S(=O)(=O)NC4(C(=O)N5CC[N+](C)(CCC[N+](C)(C)C)CC5)CCOCC4)c3Cl)c2n1 | –
31 | 0.0794 | > 10000 | 0.794 | Cc1cc(C)c2cccc(OCc3c(Cl)ccc(S(=O)(=O)NC4(C(=O)N5CCN(C(=O)C[N+](C)(C)C)CC5)CCOCC4)c3Cl)c2n1 | –
32 | 0.631 | > 10000 | 3.16 | Cc1cc(C)c2cccc(OCc3c(Cl)ccc(S(=O)(=O)NC4(C(=O)N5CC[N+]6(CCCC6)CC5)CCOCC4)c3Cl)c2n1 | –
33 | 0.0631 | > 10000 | 0.794 | Cc1cc(C)c2cccc(OCc3c(Cl)ccc(S(=O)(=O)NC4(C(=O)N5CCN(CCCCCC[N+](C)(C)C)CC5)CCOCC4)c3Cl)c2n1 | –

Reference: ChEMBL document CHEMBL1955756, “Design and synthesis of novel sulfonamide-containing bradykinin hB(2) receptor antagonists. Synthesis and structure-relationships of α,α-tetrahydropyranylglycine” (Bioorg Med Chem, 2012)
